# According to ChEMBL document CHEMBL1136923, “Highly potent, orally available anti-inflammatory broad-spectrum chemokine inhibitors” (J Med Chem, 2009):
# Assays:
# [1] = AUC (0 to t) in Sprague-Dawley rat at 1 mg/kg, iv administered as single dose; format: ADME, organism-based, Plasma; design: dose 1 mg/kg, route intravenous; conditions: Sprague-Dawley, plasma
# In short: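 Male Sprague-Dawley rats, three per compound per route, single dose. IV vehicle 5% DMSO in 0.9% saline; oral gavage vehicle 1% carboxymethylcellulose in 0.9% saline; fed ad libitum. Plasma taken 5–480 min post-dose, extracted with 0.1% formic acid in acetonitrile, quantified by LC/MS/MS (positive mode). AUC(0–t) by linear/log trapezoidal rule; IV curve back-extrapolated assuming initial volume 0.26 L/kg.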
# [2] = Antagonist activity at Interleukin-8 receptor in human PMNC assessed as inhibition of CXCL8-induced chemotaxis at 1 nM after 2 hrs by microtiter format trans-well migration assay; format: functional
# In short: (§1)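 Microtiter trans-well migration assay in Gey's balanced salt solution with 1 mg/mL endotoxin-free BSA, no fetal calf serum. Migration ran 2 h at 37 °C. Compounds dissolved in DMSO and added to both top and bottom compartments, final DMSO 1%.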
# Mus musculus [3] = assay: Antiinflammatory activity in mouse assessed as inhibition of LPS-induced TNFalpha upregulation at 0.025 ug, sc measured 2 hrs after LPS challenge; format: functional
# In short: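 Murine sublethal endotoxemia: LPS given intraperitoneally, with serum TNF-α measured 2 h after the LPS injection as the end point. Compound was given subcutaneously or orally. Vehicle was 0.6% DMSO and 1% carboxymethylcellulose (final concentrations) in sterile water. Effect is reported as % relative to control.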
# [4] = target: C-C chemokine receptor type 2 (Homo sapiens) (UniProt P41597); assay: Antagonist activity at CCR2 in human THP1 cells assessed as inhibition of CCL2-induced chemotaxis after 2 hrs by microtiter format trans-well migration assay; format: functional, cell-based; conditions: THP-1; in short: as §1
# [5] = Clearance in Sprague-Dawley rat at 1 mg/kg, iv administered as single dose; format: ADME, organism-based; design: dose 1 mg/kg, route intravenous; conditions: in vivo
# In short: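 Male Sprague-Dawley rats, three per compound, receive a single intravenous dose in 5% DMSO in 0.9% saline. Food and water are given ad libitum. Plasma is taken at 5, 15, 30, 60, 120, 180, 240 and 480 min. Drug is measured by LC/MS/MS after extraction with 0.1% formic acid in acetonitrile. The curve is back-extrapolated to time zero assuming an initial volume of 0.26 L/kg.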
# THP-1 [6] = assay: Toxicity in human THP1 cells assessed as change in cell size at 0.1 nM by forward scatter flow cytometry relative to control; format: cell-based; conditions: thp-1, 0.0001 µM
# Mus musculus [7] = assay: Antiinflammatory activity in mouse assessed as inhibition of LPS-induced TNFalpha upregulation at 0.00075 mg, sc measured 2 hrs after LPS challenge; format: functional
# In short: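 Murine sublethal endotoxemia: LPS given intraperitoneally, serum TNF-α measured 2 h after LPS injection. Compound vehicle 0.6% DMSO plus 1% carboxymethylcellulose (final concentrations) in sterile water.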
# [8] = target: C-X-C chemokine receptor type 4 (Homo sapiens) (UniProt P61073); assay: Antagonist activity at CXCR4 in human THP1 cells assessed as inhibition of CXCL12-induced chemotaxis at 10 nM after 2 hrs by microtiter format trans-well migration assay; format: functional, cell-based; conditions: THP-1; in short: as §1
# [9] = target: C-C chemokine receptor type 5 (Homo sapiens) (UniProt P51681); assay: Antagonist activity at CCR5 in human THP1 cells assessed as inhibition of CCL5-induced chemotaxis at 100 nM after 2 hrs by microtiter format trans-well migration assay; format: functional, cell-based; conditions: THP-1; in short: as §1
# THP-1 [10] = assay: Endogenous chemoattractant activity at human THP1 cells assessed as cell migration at 0.1 nM after 2 hrs by microtiter format trans-well migration assay; format: functional
# [11] = target: T1, C-C chemokine receptor type 1 (Homo sapiens) (UniProt P32246); assay: Antagonist activity at CCR1 in human THP1 cells assessed as inhibition of CCL3-induced chemotaxis at 0.01 nM after 2 hrs by microtiter format trans-well migration assay; format: functional, cell-based; conditions: THP-1; in short: as §1
# T1 sequence (whole entry): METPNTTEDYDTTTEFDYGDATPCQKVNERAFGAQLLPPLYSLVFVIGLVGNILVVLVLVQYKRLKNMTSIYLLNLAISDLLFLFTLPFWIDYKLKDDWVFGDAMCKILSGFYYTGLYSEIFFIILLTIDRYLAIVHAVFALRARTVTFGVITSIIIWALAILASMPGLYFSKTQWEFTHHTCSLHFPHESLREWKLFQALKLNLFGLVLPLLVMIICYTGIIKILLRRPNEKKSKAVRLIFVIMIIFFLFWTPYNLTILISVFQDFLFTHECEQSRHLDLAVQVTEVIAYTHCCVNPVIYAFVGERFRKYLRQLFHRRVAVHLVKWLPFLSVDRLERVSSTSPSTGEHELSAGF
# [12] = Cmax in Sprague-Dawley rat at 3 mg/kg, po administered as single dose; format: ADME, organism-based; design: dose 3 mg/kg, route oral; conditions: in vivo
# In short: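 Male Sprague-Dawley rats, three per compound, receive a single oral dose by gavage in 1% carboxymethylcellulose in 0.9% saline, with food and water ad libitum. Plasma is sampled from 5 to 480 min and drug is quantified by positive-mode LC/MS/MS after acetonitrile/formic acid extraction. The lower limit of quantitation is about 2 ng/mL. Exposure is AUC(0→t) by the linear/log trapezoidal rule, and F is oral fractional bioavailability.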
# [13] = Antagonist activity at Interleukin-8 receptor in human PMNC assessed as inhibition of CXCL8-induced chemotaxis at 0.01 nM after 2 hrs by microtiter format trans-well migration assay; format: functional; in short: as §1
# [14] = target: C-C chemokine receptor type 2 (Homo sapiens) (UniProt P41597); assay: Antagonist activity at CCR2 in human THP1 cells assessed as inhibition of CCL2-induced chemotaxis at 0.1 nM after 2 hrs by microtiter format trans-well migration assay; format: functional, cell-based; conditions: THP-1; in short: as §1
# Mus musculus [15] = assay: Antiinflammatory activity in po dosed mouse assessed as inhibition of LPS-induced TNFalpha upregulation measured 2 hrs after LPS challenge; format: functional
# THP-1 [16] = assay: Toxicity in human THP1 cells assessed as change in cell size at 1000 nM by forward scatter flow cytometry relative to control; format: cell-based; conditions: thp-1, 1 µM
# [17] = target: C-X-C chemokine receptor type 4 (Homo sapiens) (UniProt P61073); assay: Antagonist activity at CXCR4 in human THP1 cells assessed as inhibition of CXCL12-induced chemotaxis after 2 hrs by microtiter format trans-well migration assay; format: functional, cell-based; conditions: THP-1; in short: as §1
# Mus musculus [18] = assay: Antiinflammatory activity in sc dosed mouse assessed as inhibition of LPS-induced TNFalpha upregulation measured 2 hrs after LPS challenge; format: functional
# Sequence of C-X-C chemokine receptor type 4 (Homo sapiens) (P61073 whole entry): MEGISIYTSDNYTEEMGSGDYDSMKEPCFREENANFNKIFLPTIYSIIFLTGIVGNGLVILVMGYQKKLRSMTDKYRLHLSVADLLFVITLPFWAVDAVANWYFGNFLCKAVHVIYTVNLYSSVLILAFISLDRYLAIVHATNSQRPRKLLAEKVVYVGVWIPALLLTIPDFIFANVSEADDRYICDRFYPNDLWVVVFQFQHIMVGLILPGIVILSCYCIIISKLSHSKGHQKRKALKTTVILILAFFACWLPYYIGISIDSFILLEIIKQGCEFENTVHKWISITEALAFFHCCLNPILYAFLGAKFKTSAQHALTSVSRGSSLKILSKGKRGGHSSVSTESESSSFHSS
# Sequence of C-C chemokine receptor type 2 (Homo sapiens) (P41597 whole entry, looked up): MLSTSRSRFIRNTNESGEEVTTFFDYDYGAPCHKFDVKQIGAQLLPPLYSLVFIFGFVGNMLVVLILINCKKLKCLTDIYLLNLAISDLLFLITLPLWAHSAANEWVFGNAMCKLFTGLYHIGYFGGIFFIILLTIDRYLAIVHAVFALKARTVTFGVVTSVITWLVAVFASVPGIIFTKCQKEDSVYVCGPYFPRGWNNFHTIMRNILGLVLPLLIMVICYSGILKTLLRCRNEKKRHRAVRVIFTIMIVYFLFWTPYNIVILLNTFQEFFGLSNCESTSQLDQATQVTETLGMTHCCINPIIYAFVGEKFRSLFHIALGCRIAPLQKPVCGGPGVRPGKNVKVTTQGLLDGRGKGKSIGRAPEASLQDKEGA
# Sequence of C-C chemokine receptor type 5 (Homo sapiens) (P51681 whole entry, looked up): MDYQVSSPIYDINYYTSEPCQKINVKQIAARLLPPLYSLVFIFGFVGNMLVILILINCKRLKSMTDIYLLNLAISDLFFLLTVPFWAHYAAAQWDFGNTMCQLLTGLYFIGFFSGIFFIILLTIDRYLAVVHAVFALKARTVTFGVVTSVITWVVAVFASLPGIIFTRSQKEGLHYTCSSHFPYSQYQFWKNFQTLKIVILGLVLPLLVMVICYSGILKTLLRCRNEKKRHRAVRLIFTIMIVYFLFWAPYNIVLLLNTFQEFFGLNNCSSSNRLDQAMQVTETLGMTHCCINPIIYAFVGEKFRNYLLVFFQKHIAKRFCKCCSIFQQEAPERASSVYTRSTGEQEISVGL
smiles,measurement,setting,value
CCCCCCCCCCC(C)(C)C(=O)N[C@H]1CCCCNC1=O,AUC(0-t),[1],395 ng·h/mL
same,inhibition at 0.001 µM,[2],71%
same,inhibition (INH),Mus musculus [3],67%
same,ED50,[4],0.09 nM
same,clearance,[5],40 mL/min/kg
same,fold change (FC),THP-1 [6],1.04
same,inhibition (INH),Mus musculus [7],57%
same,inhibition,[8],107%
same,inhibition,[9],92.5%
same,Activity,THP-1 [10],2556%
same,inhibition,[11],21%
same,Cmax,[12],60 ng/mL
same,inhibition at 10 pM,[13],-12%
same,inhibition,[14],53.5%
same,ED50,Mus musculus [15],0.3 mg/kg
same,fold change (FC),THP-1 [16],1.05
same,ED50,[17],1 nM
same,ED50,Mus musculus [18],0.00015 mg/kg
